Laboratory results: paper PMC8114154 (Journal of Applied Glycoscience, 2019)

Legend:
AsojAgdL = assay: glucose release; assay type: biochemical, Aspergillus sojae; conditions: 20 mM MES pH 6.0, 40 °C, 60 min
Method in brief: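 Recombinant enzyme expressed in A. nidulans, purified by His-Trap affinity then Superdex 200 gel filtration. Incubated with substrates at various concentrations for 60 min at 40 °C. Stopped with 10 % oxalic acid and 10 min boiling. Released glucose quantified by glucose assay kit. Km from nonlinear-regression Michaelis–Menten fit of initial velocities over the low-concentration range only.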

AnigAgdA = molecular target: T1, AnigAgdA (Aspergillus niger, UniProt P56526); assay: glucose release, fit of v = Vmax[S]/; assay type: biochemical; conditions: 20 mM acetate pH 4.0, 40 °C, 60 min; substrate inhibition
T1 sequence (P56526 26-985): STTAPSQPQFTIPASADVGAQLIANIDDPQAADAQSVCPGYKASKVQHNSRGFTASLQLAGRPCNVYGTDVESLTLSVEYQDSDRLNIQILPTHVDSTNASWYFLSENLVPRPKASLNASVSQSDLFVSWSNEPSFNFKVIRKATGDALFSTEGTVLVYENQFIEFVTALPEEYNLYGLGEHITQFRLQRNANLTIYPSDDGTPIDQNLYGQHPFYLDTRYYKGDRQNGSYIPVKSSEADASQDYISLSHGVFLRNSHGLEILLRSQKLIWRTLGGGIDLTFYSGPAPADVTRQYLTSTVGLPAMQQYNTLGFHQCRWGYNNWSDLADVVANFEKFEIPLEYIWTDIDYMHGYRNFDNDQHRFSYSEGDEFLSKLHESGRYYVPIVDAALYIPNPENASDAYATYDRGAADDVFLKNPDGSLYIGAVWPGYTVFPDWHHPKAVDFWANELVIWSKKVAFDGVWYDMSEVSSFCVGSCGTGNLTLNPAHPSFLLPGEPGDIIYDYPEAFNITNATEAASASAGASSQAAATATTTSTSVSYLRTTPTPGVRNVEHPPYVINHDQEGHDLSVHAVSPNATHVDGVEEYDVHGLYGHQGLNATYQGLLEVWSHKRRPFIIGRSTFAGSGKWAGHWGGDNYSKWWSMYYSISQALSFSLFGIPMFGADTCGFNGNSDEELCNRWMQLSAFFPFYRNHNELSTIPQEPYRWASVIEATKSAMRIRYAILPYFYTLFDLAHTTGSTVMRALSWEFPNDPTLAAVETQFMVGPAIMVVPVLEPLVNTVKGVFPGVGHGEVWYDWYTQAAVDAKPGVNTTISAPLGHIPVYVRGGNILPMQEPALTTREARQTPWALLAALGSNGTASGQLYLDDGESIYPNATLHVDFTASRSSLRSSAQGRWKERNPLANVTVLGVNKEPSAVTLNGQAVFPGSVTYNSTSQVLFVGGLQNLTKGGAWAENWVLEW

[1] = low substrate range only (substrate inhibition)

| Km (AsojAgdL) | Km (AsojAgdL; [1]) | Ki (AnigAgdA) | Compound |
| --- | --- | --- | --- |
| 1100 ± 200 µM | – | – | OC[C@H]1O[C@H](OC[C@H]2O[C@H](OC[C@H]3O[C@H](OC[C@H]4O[C@H](OC[C@H]5O[C@H](OC[C@H]6OC(O)[C@H](O)[C@@H](O)[C@@H]6O)[C@H](O)[C@@H](O)[C@@H]5O)[C@H](O)[C@@H](O)[C@@H]4O)[C@H](O)[C@@H](O)[C@@H]3O)[C@H](O)[C@@H](O)[C@@H]2O)[C@H](O)[C@@H](O)[C@@H]1O (stereo partly shown) [Isomaltohexaose] |
| 900 ± 100 µM | – | – | OC[C@H]1O[C@H](OC[C@H]2O[C@H](OC[C@H]3O[C@H](OC[C@H]4O[C@H](OC[C@H]5OC(O)[C@H](O)[C@@H](O)[C@@H]5O)[C@H](O)[C@@H](O)[C@@H]4O)[C@H](O)[C@@H](O)[C@@H]3O)[C@H](O)[C@@H](O)[C@@H]2O)[C@H](O)[C@@H](O)[C@@H]1O (stereo partly shown) [Isomaltopentaose] |
| 2000 ± 300 µM | – | – | OC[C@H]1O[C@H](OC[C@H]2OC(O)[C@H](O)[C@@H](O)[C@@H]2O)[C@H](O)[C@@H](O)[C@@H]1O (stereo partly shown) [Isomaltose] |
| 2400 ± 800 µM | – | – | OC[C@H]1O[C@H](OC[C@H]2O[C@H](OC[C@H]3O[C@H](OC[C@H]4OC(O)[C@H](O)[C@@H](O)[C@@H]4O)[C@H](O)[C@@H](O)[C@@H]3O)[C@H](O)[C@@H](O)[C@@H]2O)[C@H](O)[C@@H](O)[C@@H]1O (stereo partly shown) [Isomaltotetraose] |
| 500 ± 100 µM | – | – | OC[C@H]1O[C@H](OC[C@H]2O[C@H](OC[C@H]3OC(O)[C@H](O)[C@@H](O)[C@@H]3O)[C@H](O)[C@@H](O)[C@@H]2O)[C@H](O)[C@@H](O)[C@@H]1O (stereo partly shown) [Isomaltotriose] |
| 2100 ± 300 µM | – | – | OC[C@H]1O[C@H](O[C@H]2C(O)O[C@H](CO)[C@@H](O)[C@@H]2O)[C@H](O)[C@@H](O)[C@@H]1O (stereo partly shown) [Kojibiose] |
| – | 900 ± 100 µM | 30.8 ± 7.0 mM | OC[C@H]1O[C@H](O[C@H]2[C@H](O)[C@@H](O)[C@@H](O[C@H]3[C@H](O)[C@@H](O)[C@@H](O[C@H]4[C@H](O)[C@@H](O)[C@@H](O[C@H]5[C@H](O)[C@@H](O)[C@@H](O[C@H]6[C@H](O)[C@@H](O)C(O)O[C@@H]6CO)O[C@@H]5CO)O[C@@H]4CO)O[C@@H]3CO)O[C@@H]2CO)[C@H](O)[C@@H](O)[C@@H]1O (stereo partly shown) [Maltohexaose] |
| – | 900 ± 100 µM | 19.6 ± 2.2 mM | OC[C@H]1O[C@H](O[C@H]2[C@H](O)[C@@H](O)[C@@H](O[C@H]3[C@H](O)[C@@H](O)[C@@H](O[C@H]4[C@H](O)[C@@H](O)[C@@H](O[C@H]5[C@H](O)[C@@H](O)C(O)O[C@@H]5CO)O[C@@H]4CO)O[C@@H]3CO)O[C@@H]2CO)[C@H](O)[C@@H](O)[C@@H]1O (stereo partly shown) [Maltopentaose] |
| 2200 ± 300 µM | – | 12.0 ± 3.6 mM | OC[C@H]1O[C@H](O[C@H]2[C@H](O)[C@@H](O)C(O)O[C@@H]2CO)[C@H](O)[C@@H](O)[C@@H]1O (stereo partly shown) [Maltose] |
| – | 1600 ± 100 µM | – | OC[C@H]1O[C@H](O[C@H]2[C@H](O)[C@@H](O)[C@@H](O[C@H]3[C@H](O)[C@@H](O)[C@@H](O[C@H]4[C@H](O)[C@@H](O)C(O)O[C@@H]4CO)O[C@@H]3CO)O[C@@H]2CO)[C@H](O)[C@@H](O)[C@@H]1O (stereo partly shown) [Maltotetraose] |
| – | 2000 µM | 3.8 ± 0.7 mM | OC[C@H]1O[C@H](O[C@H]2[C@H](O)[C@@H](O)[C@@H](O[C@H]3[C@H](O)[C@@H](O)C(O)O[C@@H]3CO)O[C@@H]2CO)[C@H](O)[C@@H](O)[C@@H]1O (stereo partly shown) [Maltotriose] |
| 2500 ± 400 µM | – | – | OC[C@H]1O[C@H](O[C@H]2[C@H](O)[C@@H](CO)OC(O)[C@@H]2O)[C@H](O)[C@@H](O)[C@@H]1O (stereo partly shown) [Nigerose] |
